The target of assay [1] is T1, Human immunodeficiency virus type 1 integrase (Human immunodeficiency virus 1, UniProt Q7ZJM1). Description: Inhibition of strand transfer activity of HIV-1 integrase. Put shortly:
(§1)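 Recombinant HIV-1 integrase (200 nM final) preincubated with inhibitor 30 min at 30 °C in buffer (pH 7.2 MOPS, 7.5 mM MnCl2, 10% DMSO, 50 mM NaCl, BSA, reducing agents, glycerol). Then 20 nM 5′-32P-labeled linear oligonucleotide substrate added, reaction run 1 h more. Products resolved on denaturing 20% polyacrylamide/urea gel. IC50 read from plot of concentration versus percent inhibition.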

Assay [2] has as its target T1, Human immunodeficiency virus type 1 integrase. As to the kind of experiment: Inhibition of 3'- processing activity of HIV-1 integrase. Put shortly: as §1

By IC50 is commonly meant the concentration that inhibits the measured activity by half.

Some results are limits rather than exact numbers.

T1 sequence (Q7ZJM1 whole entry): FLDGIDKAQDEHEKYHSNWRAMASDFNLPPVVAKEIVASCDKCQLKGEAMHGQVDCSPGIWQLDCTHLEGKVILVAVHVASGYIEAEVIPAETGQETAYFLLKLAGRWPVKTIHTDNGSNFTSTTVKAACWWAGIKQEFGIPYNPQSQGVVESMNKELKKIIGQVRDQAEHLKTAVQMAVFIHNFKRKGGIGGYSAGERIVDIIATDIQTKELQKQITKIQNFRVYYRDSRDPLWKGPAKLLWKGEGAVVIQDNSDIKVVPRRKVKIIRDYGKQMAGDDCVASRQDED

With `COc1cc(/C=C/C(O)=C/C(=O)/C=C/c2ccc(O)cc2)ccc1O` [DEMETHOXYCURCUMIN], the results for the IC50 in assay [1] and in assay [2] were 120 µM and 140 µM, respectively.

Take `COc1cc(/C=C/C(=O)CC(=O)/C=C/c2ccc(O)c(OC)c2)ccc1O` [CURCUMIN]: the IC50 in assay [1] was determined as 140 µM; in assay [2], 150 µM.

For the compound `O=C(/C=C/c1ccc(O)c(O)c1)CC(=O)/C=C/c1ccc(O)c(O)c1`, the results for the IC50 in assay [1] and in assay [2] were 3.1 µM and 6 µM, respectively.

`COc1cc(/C=C/C(=O)CC(=O)/C=C/c2ccc(O)c(O)c2)ccc1O`: the values for the IC50 in assay [1] and in assay [2] were 9 µM and 18 µM, respectively.

Take `O=C(/C=C/c1ccc(O)c(O)c1)O[C@H](Cc1ccc(O)c(O)c1)C(=O)O` [ROSMARINIC ACID]: the IC50 in assay [1] is 4 µM; in assay [2] it was 9 µM.

Consider `COc1ccc(/C=C/C(=O)CC(=O)/C=C/c2ccc(OC)cc2)cc1`, for which the IC50 in assay [1] and in assay [2] was greater than 300 µM in each case.

Regarding `O=C(/C=C/c1ccc(O)cc1)CC(=O)/C=C/c1ccc(O)cc1` [BISDEMETHOXYCURCUMIN], the values for the IC50 in assay [1] and in assay [2] were 80 µM and 120 µM, respectively.

Consider `COc1cc(CCC(=O)CC(=O)CCc2ccc(O)c(OC)c2)ccc1O` [TETRAHYDROCURCUMIN], for which the IC50 in assay [1] and in assay [2] was greater than 300 µM in each case.

For `O=C(/C=C/c1ccccc1)CC(=O)/C=C/c1ccccc1`, the IC50 in assay [1] and in assay [2] was greater than 300 µM throughout.

The values above are taken from ChEMBL document CHEMBL1130151, “Curcumin analogs with altered potencies against HIV-1 integrase as probes for biochemical mechanisms of drug action” (J Med Chem, 1997).
